M4 PAM: positive allosteric modulators of human muscarinic M4 receptor; P08173; CHO-K1 hM4/Gqi5, Fluo-8 calcium fluorescence, ACh EC20; 0% = ACh EC20, 100% = maximal ACh; activation, % at 3 µM; 360,000 compounds, 0.4% hits;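 active = activation above its plate's cutoff, the mean activation of sample wells plus 3 SD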
Target sequence (P08173 whole entry, looked up): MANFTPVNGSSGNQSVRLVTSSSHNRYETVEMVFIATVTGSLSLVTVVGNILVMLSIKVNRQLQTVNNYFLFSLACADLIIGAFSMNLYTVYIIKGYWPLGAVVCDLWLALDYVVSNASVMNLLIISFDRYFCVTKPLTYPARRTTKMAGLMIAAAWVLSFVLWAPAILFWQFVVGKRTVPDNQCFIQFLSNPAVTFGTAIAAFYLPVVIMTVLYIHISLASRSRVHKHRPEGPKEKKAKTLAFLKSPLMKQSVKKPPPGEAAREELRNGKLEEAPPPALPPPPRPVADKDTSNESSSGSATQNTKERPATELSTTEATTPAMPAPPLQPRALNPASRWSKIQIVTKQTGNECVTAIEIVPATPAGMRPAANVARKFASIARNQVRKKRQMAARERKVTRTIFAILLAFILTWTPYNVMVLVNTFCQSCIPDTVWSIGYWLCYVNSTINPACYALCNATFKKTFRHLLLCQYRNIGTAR
M5 PAM: positive allosteric modulators of human muscarinic M5 receptor; P08912; CHO-K1 hM5, Fluo-8 calcium, ACh EC20 PAM; 0% = ACh EC20, 100% = ACh EC100; activation, % at 3 µM; 360,000 compounds, 0.3% hits; AID 624038;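 active = activation above the run cutoff, the mean activation of all test compounds plus 3 SD, cut at about 18% in these data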
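Assay system: CHO-K1 hM5 cells / Incubation: Fluo-8 loading 80 min at 37 °C plus 30 min room temperature / Technique: Fluo-8 calcium dye fluorescence, kinetic read / Repeats: single replicate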
M5 ag: agonists of human muscarinic M5 receptor (CHRM5). P08912. CHO-K1 hM5 cells, Fluo-8 calcium fluorescence; 0% DMSO wells, 100% maximal acetylcholine response. activation, % at 3 µM. 360,000 compounds, 0.19% hits;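 active = activation above the run's mean over test compounds plus 3 SD, cut at about 23% in these data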;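 also: signal is peak over basal fluorescence ratio across the kinetic read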
CHRM5 antagonist: CHRM5 antagonism in calcium assay; P08912; CHO-hM5 cells, Fluo-8 calcium fluorescence, ACh EC80; inhibition, % at 3 µM; 360,000 compounds, 0.59% hits; AID 624040;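 active = inhibition above a per-plate cutoff, the mean of that plate's test compounds plus 3 SD, cut at about 27% in these data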;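 also: 0% = acetylcholine EC80 with DMSO and 100% = DMSO without agonist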
CHRM4 antagonist: CHRM4 antagonism in calcium assay; inhibition, % at 3 µM; P08173; 360,000 compounds, 0.73% hits; CHO-hM4 cells, ACh EC80, Fluo-8 calcium fluorescence; AID 624125;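 active = inhibition above its plate's cutoff, the mean inhibition of sample wells plus 3 SD, cut at about 27% in these data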;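 also: 0% = acetylcholine EC80 with DMSO and 100% = DMSO without agonist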
CHRM4 agonist: agonists of human muscarinic M4 receptor (CHRM4) | 360,000 compounds, 0.14% hits | AID 624127 | activation, % at 3 µM | CHO-K1 hM4/Gqi5, Fluo-8 calcium fluorescence; vehicle 0%, full acetylcholine response 100% | P08173;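 active = activation above the run mean over all test wells plus 3 SD, cut at about 32% in these data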;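 also: peak over basal fluorescence ratio per well then scaled between controls; 0% = DMSO wells and 100% = acetylcholine at EC100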
Active calls of the source: *. A selection: hits, their analogues and other compounds. The true share with any hit is near 1.9%.

SMILES	M4 PAM	M5 PAM	M5 ag	CHRM5 antagonist	CHRM4 antagonist	CHRM4 agonist
CCN1CCN(c2ccc(NC(=O)c3cc4ccccc4cc3OC)cc2C)CC1	-12.8	-42.0	-9.1	56.1*	18.9	6.6
COCCNCCOc1ccc(C)cc1[N+](=O)[O-]	-10.0	0.7	-2.5	-9.8	10.7	0.6
CCOC(=O)c1sc(NCc2ccco2)c(-c2nc3ccccc3s2)c1N	1.1	3.5	0.7	3.8	-4.6	2.1
O=C(Oc1ccc(N2C(=O)C3C4CCC(C4)C3C2=O)cc1)c1ccco1 (stereo not given)	1.3	-4.3	-4.0	13.3	1.3	1.5
CN(Cc1ccccc1)C(=O)[C@@H]1CCCN1C(=O)[C@@H]1CCCN1C(=O)c1ccc(Cl)cc1	4.2	-4.8	0.3	0.1	-6.2	-0.7
O=C(NC1CCCCC1)C(c1ccncc1)n1c(=O)c(-c2cc3ccccc3[nH]2)nc2ccccc21 (stereo not given)	17.2	-1.5	2.4	7.6	-0.8	6.8
S=C(NCc1ccc(Cl)cc1)Nc1ccncc1	-8.8	-14.9	5.8	40.6*	16.2	18.1
O=C(NCC(c1ccco1)N1CCCC1)c1ccc(S(=O)(=O)Nc2ccc(F)cc2)cc1 (stereo not given)	-6.2	-13.6	-2.0	7.9	6.1	10.5
NS(=O)(=O)c1ccc(NC(=O)CCC(=O)c2ccc(Cl)s2)cc1	24.0*	5.3	-2.9	-0.1	-9.1	0.3
COc1ccc(-c2csc(NC(=O)Cc3ccccc3F)n2)cc1OC	-21.1	-13.7	-2.4	26.5	44.9*	8.5
CC1=C(C(=O)OCC2CCCO2)C(c2ccncc2)C2=C(CCCC2=O)N1 (stereo not given)	2.1	8.1	-3.1	-6.4	0.4	0.4
CCC(=O)Nc1ccc(NC(=S)NC(=O)/C=C/c2ccco2)cc1	7.2	-2.3	-2.2	8.1	-9.4	2.0
CCCC1(c2ccccc2)NC(=O)N(CC(=O)NCc2ccc(OC)cc2)C1=O (stereo not given)	21.0*	-1.2	-3.8	1.7	1.8	2.5
Cc1ccc(C(=O)NCCn2cc(SCC(=O)Nc3cc(C)on3)c3ccccc32)cc1	-3.7	-21.3	36.0*	1.1	-24.8	12.9
CCc1nc2c(OCc3c(C)noc3C)cccn2c1N(C=O)Cc1ccccc1	12.3	4.5	-0.6	-5.4	-20.3	-1.8
CCCCCCSc1cccc(-c2nc3ccc(C)cn3c2NCc2ccccc2)c1	-8.7	-2.6	-1.5	13.6	14.4	5.4
CC(C)N(Cc1nccn1C)C(=O)c1cc(COc2ccc(F)cc2Cl)on1	-7.3	-8.7	-5.1	30.8*	0.2	4.0
CCN(CC)c1ccc(C=C2C(=O)OC(c3ccccc3)OC2=O)cc1 (stereo not given)	8.0	-7.8	-2.4	12.3	-1.4	1.6
COC(=O)NNC(=O)C12CC3CC(CC(C3)C1)C2	10.6	2.4	-0.6	-6.9	-2.8	1.6
CC(C)[C@H](NC(=O)[C@@H]1Cc2c([nH]c3ccccc23)C2c3ccccc3C(=O)N21)C(=O)N1CCC[C@H]1C(=O)O (stereo not given in full)	-2.7	0.3	2.4	1.5	-6.9	0.8
Cc1ccc(C)c(C(O)c2ncc(-c3ccccc3)[nH]2)c1 (stereo not given)	-1.1	1.7	0.4	-3.7	-2.8	1.9
CC1Cc2cc(C3(O)C(=O)c4ccccc4C3=O)ccc2N1 (stereo not given)	-16.5	4.5	-6.7	-2.0	31.2*	0.1
COc1ccc([C@H]2CC(=O)C=C(c3ccc(CNC(=O)OC(C)(C)C)cc3)C2)cc1	-13.7	-39.3	1.7	26.6	27.6*	25.2
Oc1ccc(Cl)c(CN2CCN(c3ncc(Cc4ccccc4)cn3)CC2)c1	-7.6	-3.1	-3.3	3.9	6.0	3.1
CSc1nnc(-c2cccc(C)c2)n1N	32.1*	6.9	0.0	-1.2	3.0	0.7
SMILES	M4 PAM	M5 PAM	M5 ag	CHRM5 antagonist	CHRM4 antagonist	CHRM4 agonist
Cc1ccc(S(=O)(=O)N2CCOC2CNC(=O)C(=O)NCC(C)C)cc1 (stereo not given)	22.4*	13.2	-0.1	-10.2	-9.5	2.1
Cc1ccc2c(C)c(C(=O)NCc3ccc(S(N)(=O)=O)cc3)oc2c1C	3.9	26.6*	3.6	3.9	-7.6	1.9
CCc1nn(-c2cc(Cl)ccc2OC)c2c1C(=O)CCC2	9.7	18.3*	-4.6	-11.1	-2.5	-1.4
Cc1ccc(S(=O)(=O)N2[C@H](CC(=O)c3cccs3)OC[C@@H]2C(C)C)cc1	-1.8	-1.4	-2.5	1.9	1.5	0.8
CCCCNC(=O)C1C(c2ccc(C(F)(F)F)cc2)=Nc2ccccc2N1C(=O)c1cccc2ccccc12 (stereo not given)	-6.8	-1.2	0.1	-8.6	-10.2	1.4
O=C(NCc1ccccc1)NC1(C(=O)N2CCOCC2)CCCCC1	-1.4	42.0*	-3.3	-8.3	24.4	0.4
CCC(C)NC(=O)c1cnn2c(C)c3c(nc12)CCCC3 (stereo not given)	38.5*	-3.4	-5.1	-1.0	18.2	-2.3
N#Cc1cccc(-c2csc(C(O)c3ccc(F)cc3)n2)c1 (stereo not given)	-1.3	-3.0	-0.2	2.1	-6.5	2.8
COc1ccc(NS(=O)(=O)c2ccc(C(=O)N3CCC(C)CC3)cc2)cc1	-8.6	-21.0	39.2*	12.5	-4.7	27.2
OC(C#CCN1CCCC1)(c1ccccc1)c1cccnc1 (stereo not given)	-17.0	-31.2	-21.7	75.6*	86.0*	-0.1
O=C(CCn1c(=S)[nH]c2ccccc2c1=O)NCC1CCCO1 (stereo not given)	19.1*	-3.7	1.8	-2.9	-25.0	0.5
C=CCc1c(C)nc(-c2ccccc2)nc1N/N=C(\C)c1ccccc1	-8.9	-5.5	-4.2	8.6	35.1*	-1.2
O=C(Nc1csc([N+](=O)[O-])c1)Nc1c(Cl)cccc1Cl	-8.7	-12.2	5.6	14.6	14.6	11.6
COc1ccccc1NC(=O)c1cc(S(=O)(=O)N2CCCCCC2)ccc1F	30.0*	24.3*	0.6	15.3	-8.8	34.3*
Clc1ccc(OCc2cn3ccccc3n2)c2ncccc12	-1.1	-12.2	-4.6	35.0*	-5.2	0.7
C=CCN(c1ccc(C(=O)N2CCN(c3ccc(F)cc3)CC2)cc1)S(C)(=O)=O	4.1	-1.9	3.0	42.4*	-2.5	1.0
Cc1ccc(NC(=O)c2cccnc2)c([N+](=O)[O-])c1	0.5	-3.2	-1.3	5.8	-3.8	0.2
Cc1cc(=O)[nH]c(SCC(=O)N2CCCCC2)n1	2.5	-0.7	0.5	7.6	-16.6	0.8
COc1ccc(S(=O)(=O)N2CCSCC2)cc1C(N)=O	14.1*	7.0	-1.6	-6.1	-5.8	2.1
CC(C)c1ccc(C(=O)N2CCCC(c3cc(C(=O)Nc4ccc5c(c4)OCO5)no3)C2)cc1 (stereo not given)	-4.9	0.6	-1.0	-3.6	4.4	1.8
O=C(CSc1ccc(-c2ccccn2)nn1)c1ccccc1	-10.5	-3.3	-2.5	4.5	-9.8	7.0
